In ChEMBL document CHEMBL1125057, “Synthesis and antihypertensive activity of 4-(substituted-carbonylamino)-2H-1-benzopyrans” (1990):

How the values were obtained:
Format in all cases: functional
[1] = system: Rattus norvegicus; assay: Systolic blood pressure was measured at intervals from 1 to 6 hr in groups of six rats after oral administration of a dose of 1.0 mg/kg
Outline: (§1)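 Conscious spontaneously hypertensive rats of Okamoto origin, 14-24 weeks old, with systolic pressure >180 mmHg, were used in groups of six. Dosing was oral by esophageal needle as a solution or suspension in 1% w/v methylcellulose. Systolic pressure was taken by tail-cuff before dosing and at intervals up to 6 h postdose. Each determination was the mean of at least six recordings.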

[2] = system: Rattus norvegicus; assay: Systolic blood pressure at intervals from 1 to 6 hr in groups of six rats after 0.3 mg/kg p.o. administration.; conditions: route oral; outline: as §1
[3] = system: Rattus norvegicus; assay: Systolic blood pressure was measured at intervals from 1 to 6 hr in groups of six rats after oral administration of a dose of 0.1 mg/kg; outline: as §1
[4] = organism: Oryctolagus cuniculus; assay: Increase in rubidium-86 efflux in rabbit isolated mesenteric artery over basal rate
Outline: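 Segments (10-20 mg wet weight) of New Zealand White rabbit mesenteric artery were held 30 min in aerated (19:1 O2-CO2) HEPES buffer, pH 7.4, at 37 °C. They were loaded with 100-200 µCi rubidium-86 over 90 min, then moved every 3 min through label-free buffer. Compound at 1 × 10^-5 M was present over min 30-48. Efflux was counted by liquid scintillation. Value is the maximum rate coefficient over min 30-45 as a percentage of basal (mean over min 21-30), ± standard error.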

[5] = system: Rattus norvegicus; assay: Systolic blood pressure was measured at intervals from 1 to 6 hr in groups of six rats after oral administration of a dose of 10 mg/kg; outline: as §1
[6] = system: Rattus norvegicus; assay: Systolic blood pressure was measured at intervals from 1 to 6 hr in groups of six rats after oral administration of a dose of 1 mg/kg; outline: as §1
[7] = system: Rattus norvegicus; assay: Systolic blood pressure was measured at intervals from 1 to 6 hr in groups of six rats after oral administration of a dose of 3 mg/kg; outline: as §1
[8] = system: Rattus norvegicus; assay: Systolic blood pressure was measured at intervals from 1 to 6 hr in groups of six rats after oral administration of a dose of 10.0 mg/kg; outline: as §1
[9] = system: Rattus norvegicus; assay: Systolic blood pressure was measured at intervals from 1 to 6 h in groups of six rats after oral administration of a dose of 1 mg/kg; outline: as §1

CC1(C)Oc2ccc(C#N)cc2C(NC(=O)c2ccccc2)[C@@H]1O (some centres not stated)
Decrease in blood pressure [1]: 41% | Decrease in blood pressure [2]: 16%

CNC(=O)NC1c2cc(C#N)ccc2OC(C)(C)[C@H]1O (some centres not stated)
Decrease in blood pressure [1]: 61% | Decrease in blood pressure [3]: 14% | Increase [4]: 63% | Decrease in blood pressure [2]: 31%

CC1(C)Oc2ccc(C#N)cc2C(NC=O)[C@@H]1O (some centres not stated)
Decrease in blood pressure [5]: 26% | Decrease in blood pressure [6]: 10%

CC(=O)NC1c2cc(C(C)=O)ccc2OC(C)(C)[C@H]1O (some centres not stated)
Decrease in blood pressure [1]: 61% | Decrease in blood pressure [3]: 20% | Increase [4]: 38% | Decrease in blood pressure [2]: 23%

CC(=O)Nc1cc2c(cc1[N+](=O)[O-])C(NC(C)=O)[C@H](O)C(C)(C)O2 (some centres not stated)
Decrease in blood pressure [3]: 9% | Decrease in blood pressure [2]: 38%

CCC(=O)NC1c2cc(C#N)ccc2OC(C)(C)[C@H]1O (some centres not stated)
Decrease in blood pressure [1]: 29% | Decrease in blood pressure [2]: 10%

CC1(C)Oc2ccc(C#N)cc2C(NC(=O)NC(=O)C(Cl)(Cl)Cl)[C@@H]1O (some centres not stated)
Decrease in blood pressure [5]: 28% | Decrease in blood pressure [6]: 13%

CC1(C)Oc2ccc(C#N)cc2C(NC(=O)Nc2ccccc2)[C@@H]1O (some centres not stated)
Decrease in blood pressure [5]: 13%

CC1(C)Oc2ccc(C#N)cc2C(NC(=O)CCl)[C@@H]1O (some centres not stated)
Decrease in blood pressure [5]: 28%

COCC(=O)NC1c2cc(C#N)ccc2OC(C)(C)[C@H]1O (some centres not stated)
Decrease in blood pressure [1]: 32% | Decrease in blood pressure [2]: 16%

CC1(C)Oc2ccc(C#N)cc2C(NC(=O)c2c[nH]c3ccccc23)[C@@H]1O (some centres not stated)
Decrease in blood pressure [5]: 13%

CC1(C)Oc2ccc(C#N)cc2C(NC(=O)c2ccc3ccccc3c2)[C@@H]1O (some centres not stated)
Decrease in blood pressure [5]: 35% | Decrease in blood pressure [6]: 6% | Increase [4]: 17%

CC(C)(C)NC(=O)NC1c2cc(C#N)ccc2OC(C)(C)[C@H]1O (some centres not stated)
Decrease in blood pressure [5]: 8%

CCCCNC(=O)NC1c2cc(C#N)ccc2OC(C)(C)[C@H]1O (some centres not stated)
Decrease in blood pressure [5]: 29% | Decrease in blood pressure [6]: 11%

CC(=O)NC1=CC(C)(C)Oc2ccc(C#N)cc21
Decrease in blood pressure [7]: 52% | Decrease in blood pressure [6]: 20%

CCCCC(=O)NC1c2cc(C#N)ccc2OC(C)(C)[C@H]1O (some centres not stated)
Decrease in blood pressure [5]: 64% | Decrease in blood pressure [7]: 18%

CC(=O)NC1c2cc(C#N)ccc2OC(C)(C)[C@H]1O (some centres not stated)
Decrease in blood pressure [1]: 67% | Decrease in blood pressure [3]: 18% | Increase [4]: 59% | Decrease in blood pressure [2]: 47%

CC1(C)Oc2ccc(C#N)cc2C(NC(=O)c2ccccn2)[C@@H]1O (some centres not stated)
Decrease in blood pressure [3]: 22% | Increase [4]: 53% | Decrease in blood pressure [2]: 36%

CC(=S)NC1c2cc(C#N)ccc2OC(C)(C)[C@H]1O (some centres not stated)
Decrease in blood pressure [1]: 53% | Decrease in blood pressure [2]: 26%

CC(=O)NC1c2cc(C#N)c([N+](=O)[O-])cc2OC(C)(C)[C@H]1O (some centres not stated)
Decrease in blood pressure [3]: 26% | Decrease in blood pressure [2]: 46%

C/N=C(/S)NC1c2cc(C#N)ccc2OC(C)(C)[C@H]1O (some centres not stated)
Decrease in blood pressure [7]: 33% | Decrease in blood pressure [6]: 16% | Decrease in blood pressure [8]: 50%

CC1(C)Oc2ccc(C#N)cc2C(NC(=O)c2ccco2)[C@@H]1O (some centres not stated)
Decrease in blood pressure [1]: 54% | Decrease in blood pressure [2]: 11%

CC1(C)Oc2ccc(C#N)cc2C(NC(N)=O)[C@@H]1O (some centres not stated)
Decrease in blood pressure [7]: 46% | Decrease in blood pressure [6]: 18% | Decrease in blood pressure [8]: 56%

CCOC(=O)C(=O)NC1c2cc(C#N)ccc2OC(C)(C)[C@H]1O (some centres not stated)
Decrease in blood pressure [5]: 12%

CC(=O)Nc1cc2c(cc1[N+](=O)[O-])OC(C)(C)[C@@H](O)C2NC(C)=O (some centres not stated)
Decrease in blood pressure [7]: 16%

CC(=O)NC1c2ccccc2OC(C)(C)[C@H]1O (some centres not stated)
Decrease in blood pressure [5]: 13%

CC(=O)NC1CC(C)(C)Oc2ccc(C#N)cc21 (configuration not stated)
Decrease in blood pressure [1]: 44% | Decrease in blood pressure [2]: 18%

CC(=O)N(C)C1c2cc(C#N)ccc2OC(C)(C)[C@H]1O (some centres not stated)
Decrease in blood pressure [1]: 31% | Decrease in blood pressure [2]: 11%

CC(=O)NC1c2cc(Br)c([N+](=O)[O-])cc2OC(C)(C)[C@H]1O (some centres not stated)
Decrease in blood pressure [1]: 51% | Decrease in blood pressure [2]: 25%

CCOC(=O)NC1c2cc(C#N)ccc2OC(C)(C)[C@H]1O (some centres not stated)
Decrease in blood pressure [7]: 22% | Decrease in blood pressure [6]: 13% | Decrease in blood pressure [8]: 54%

CC1(C)Oc2ccc(C#N)cc2C(NC(=O)c2cccnc2)[C@@H]1O (some centres not stated)
Decrease in blood pressure [1]: 43% | Decrease in blood pressure [2]: 27%

CC(=O)NC1c2cc(C#N)ccc2OC(C)(C)[C@H]1OC(C)=O (some centres not stated)
Decrease in blood pressure [9]: 61% | Decrease in blood pressure [3]: 9% | Decrease in blood pressure [2]: 34%

CCCN(C(C)=O)C1c2cc(C#N)ccc2OC(C)(C)[C@H]1O (some centres not stated)
Decrease in blood pressure [7]: 58% | Decrease in blood pressure [6]: 24%

CC(=O)NC1c2cc(Cl)ccc2OC(C)(C)[C@H]1O (some centres not stated)
Decrease in blood pressure [5]: 34% | Decrease in blood pressure [6]: 8%

CNCC(=O)NC1c2cc(C#N)ccc2OC(C)(C)[C@H]1O (some centres not stated)
Decrease in blood pressure [5]: 15%

CC1(C)Oc2ccc(C#N)cc2C(NC(=O)c2ccoc2)[C@@H]1O (some centres not stated)
Decrease in blood pressure [1]: 35% | Decrease in blood pressure [2]: 19%

CC1(C)Oc2ccc(C#N)cc2C(NC(=O)c2ccc[nH]2)[C@@H]1O (some centres not stated)
Decrease in blood pressure [1]: 50% | Decrease in blood pressure [2]: 12%

CCN(C(C)=O)C1c2cc(C#N)ccc2OC(C)(C)[C@H]1O (some centres not stated)
Decrease in blood pressure [1]: 22% | Decrease in blood pressure [2]: 14%

CC1(C)Oc2ccc(C#N)cc2C(N2CCCC2=O)C1O (configuration not stated) [CROMAKALIM]
Decrease in blood pressure [1]: 47% | Decrease in blood pressure [3]: 13% | Increase [4]: 110% | Decrease in blood pressure [2]: 39%

CC(N/C(=N\C#N)Nc1ccncc1)C(C)(C)C (configuration not stated) [PINACIDIL ANHYDROUS]
Decrease in blood pressure [7]: 39% | Decrease in blood pressure [6]: 11% | Increase [4]: 72%
